Experimental data from different studies.
Each line is one published result; the experiments were not run side by side.
Target: STE20/SPS1-related proline-alanine-rich protein kinase (STK39, Homo sapiens, UniProt Q9UEW8)

| Compound | read-out | mode | technique | tested at | quantity | value |
| --- | --- | --- | --- | --- | --- | --- |
| Cc1ccc(C(=O)Nc2ccc(CN3CCN(C)CC3)c(C(F)(F)F)c2)cc1C#Cc1cnc2cccnn12 | enzyme activity | inhibitor |  | 23.5 nM | remaining activity | 85% |
| CC(C)(O)[C@H]1CC[C@H](Nc2ccc3ncc(-c4cccc(C(F)(F)F)c4)n3n2)CC1 | enzyme activity | inhibitor |  | 1 µM | remaining activity | 112% |
| O=C1NC(=O)c2cc(Nc3ccc(F)cc3)c(Nc3ccc(F)cc3)cc21 | cell-free assay |  |  | 0.5 µM | remaining signal | 89.2% |
| O=C(Nc1cnn(-c2csc(C(=O)NC3COC3)c2)c1)Nc1ccccc1Cl | enzyme activity | inhibitor |  | 5 µM | remaining activity | 87.5% |
| Cc1cc(-n2nc(Cc3cc(F)cc(C(F)(F)F)c3)nc2C)ccc1C(N)=O | cell-free assay |  | competition with immobilised ligand | 1 µM | remaining binding | 100% |
| CC(C)(C)c1nc2c(s1)c1nc(N)ncc1c1ccc(NS(=O)(=O)c3c(F)cccc3F)c(F)c12 | enzyme activity | inhibitor | radiometric | 1 µM | remaining activity | 92% |
| O=c1nc(-c2ccccn2)sc2ccccc12 | binding |  | competition with immobilised ligand | 1 µM | remaining binding | 100% |
| Cn1cnc(Br)c1C1=CN(c2ncnc3[nH]cnc23)CCS1 | enzyme activity | inhibitor | radiometric | 50 nM | inhibition | 65.5% |
| Cc1c(NC(=O)c2cc(C(N)=O)nc3cc(F)ccc23)c(C(F)(F)F)nn1Cc1ccc(C(C)(C)C)cc1 | cell-free assay |  | competition with immobilised ligand | 1 µM | remaining binding | 100% |
| COc1ccc(COc2ccc(Cc3cnc(N)nc3N)cc2OC)cc1 | cell-free assay |  |  | 0.5 µM | remaining signal | 87.6% |
| CCC(=O)N[C@@H]1CC[C@H](C(=O)N(C)c2ccc(-c3nc4ccccc4o3)cc2)C1 | cell-free assay |  | competition with immobilised ligand | 1 µM | remaining binding | 73% |
| Cc1ccc(NC(=O)c2ccc(CN3CCN(C)CC3)cc2)cc1Nc1nc(-c2cccnc2)cs1 | cell-free assay |  |  | 0.5 µM | remaining signal | 94% |
